Assay outcomes: PubChem, Johns Hopkins Ion Channel Center
TRPC4 act – activators of mouse TRPC4 channel. Q9QUQ5. HEK293 TRPC4beta/mu-opioid, Fluo4 calcium fluorescence; hits give high values. B-score at 10 µM. actives 0.49% (n = 310,000);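 active = B-score above 5 SD of library B-scores, and initial fluorescence ratio not above library mean plus 5 SD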;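 note: positive B-score marks a calcium rise read as TRPC4 activation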
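Assay system: HEK293 cells stably co-expressing mouse TRPC4beta and mu-opioid receptor / Timing: Fluo4 dye loading 45 min at room temperature, 110 s recording / Signal: Fluo4 calcium-sensitive dye fluorescence, kinetic, 1 Hz baseline / Read-out: integrated baseline-normalised fluorescence ratio, converted to per-well B score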
TRPC4 inh – inhibitors of mouse TRPC4 channel; Q9QUQ5; HEK293 TRPC4beta/mu-opioid, DAMGO-evoked Fluo4 calcium flux; hits give low values; B-score at 10 µM; actives 0.39% (n = 300,000);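 active = B-score over 3 SD under the library average, no early fluorescence shift, positive overall ratio signal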
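Assay system: HEK293 cells with stable TRPC4beta plus mu-opioid receptor expression. Dosing: single dose. Measured by: Fluo4 Ca2+ flux fluorescence. Also added: DAMGO in two steps, submaximal then maximal. Read-out: B score from integrated Fluo4 fluorescence ratio.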
TRPC6 inhibitor – mouse TRPC6 channel inhibition. actives 1.1% (n = 310,000). B-score at 10 µM. Q61143. HEK293-TRPC6, membrane potential dye, ACh-evoked depolarization; hits give low values;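 active = B-score under library mean minus 3 SD, initial fluorescence not abnormally high, positive integrated signal ratio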;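 note: B-score derived from integrated fluorescence ratio over the kinetic read; more negative B-score means stronger inhibition of depolarization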
TRPC6 activator – mouse TRPC6 channel activation; B-score at 10 µM; HEK293-TRPC6 membrane potential dye fluorescence; hits give high values; actives 0.13% (n = 310,000);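 active = B-score of the integrated fluorescence ratio above library mean plus 3 SD, and starting fluorescence ratio within library mean plus 5 SD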;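 note: higher score means more depolarization so channel activation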
TRPC4 potent – allosteric potentiators of mouse TRPC4 channel; HEK293 TRPC4beta/mu-opioid, DAMGO EC20, Fluo-4 Ca2+ flux; hits give high values; B-score at 10 µM; actives 0.42% (n = 310,000); AID 2227;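 active = B-score of calcium response area above 5 SD of library B-scores, with initial fluorescence ratio within 5 SD of library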;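 note: B-score of integrated fluorescence ratio over time as area under calcium response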
An asterisk follows results filed as active; i = inactive. Hits are enriched below; roughly 2.3% of the tested compounds scored in any of these assays.

SMILES | TRPC4 act | TRPC4 inh | TRPC6 inhibitor | TRPC6 activator | TRPC4 potent
Cc1nc(=S)c2ccccc2[nH]1 | i | i | i | i | i
O=[N+]([O-])c1ccccc1CNC1CCCc2ccccc21 (stereo not given) | i | -6* | i | i | i
O=C(COC(=O)Cn1cnc2ccccc2c1=O)Nc1ccccc1Sc1ccc(Cl)cc1 | i | -5* | i | i | i
CCOc1ccccc1OC(=O)CN1C(=O)c2ccccc2C1=O | i | i | i | i | i
Cc1cc(C(=O)Cn2nnc3ccccc3c2=O)c(C)n1-c1ccccc1F | i | i | i | i | 14*
COc1ccccc1N1CCN(C(c2ccccn2)c2nnnn2C2CCCCC2)CC1 (stereo not given) | 74* | i | i | i | i
O=C(NC1CCCCC1)N1CCN(C(c2ccccc2)c2ccccc2)CC1 | i | -6* | i | i | i
CCCCn1c(N)c(N(CCOC)C(=O)C2CCN(S(=O)(=O)c3ccc(Cl)cc3)CC2)c(=O)[nH]c1=O | i | i | i | i | i
OCC1(Cc2ccccc2)CCCN(Cc2cnn(-c3ccccc3)c2)C1 (stereo not given) | i | -7* | i | i | i
CCCCNC(=S)Nc1ccc2nc3n(c(=O)c2c1)CCCCC3 | i | i | i | i | i
CCN(CC)CCN(Cc1cc2ccc(C)cc2[nH]c1=O)C(=S)Nc1ccccc1C(=O)OC | i | -6* | i | i | i
NNc1nnc2c3cc(F)ccc3n(Cc3ccccc3)c2n1 | i | i | i | i | i
COc1ccc(C(=O)Nc2ccccc2N2CCCC2)cc1 | i | i | i | i | i
CC(=O)c1ccc(OCc2cc(C(=O)NC3CCCCC3)no2)cc1 | i | i | i | i | i
COc1cc(NC(C)CCCN)c2ncccc2c1 (stereo not given) | 181* | i | i | i | i
CCCn1c(=O)c(C(=O)NCC2CCCO2)c(O)c2ccccc21 (stereo not given) | i | i | i | i | 16*
CC(C)(C)CC(C)(C)NCC(O)COc1ccc2c(c1)CCC2 (stereo not given) | i | -6* | i | i | i
Cc1cccc2nc(CSc3ccc(Cl)cc3)cn12 | i | -8* | i | i | i
Cc1nc2c(oc3ccc(Cl)cc32)c(=O)[nH]1 | i | i | i | i | i
Cc1cc(/C=c2\sc3nc4ccccc4n3c2=O)c(C)n1-c1ccc(C(=O)O)cc1 | i | i | i | i | i
CSCCCNC(=O)c1ccc(OC2CCN(CCc3ccccc3)CC2)cc1 | 58* | i | i | i | i
Cc1ncc(CN2CCC(CO)(CCc3ccccc3)CC2)s1 | 73* | i | i | i | i
COc1cc(CN2CCN(C(=O)c3cccc4ccccc34)CC2)cc(OC)c1OC | i | i | i | i | i
COc1ccc(C(CNC(=O)/C=C/c2c(Cl)nc3ccccn23)N(C)C)cc1 (stereo not given) | 249* | i | i | i | i
COc1ccc(C2=NS(=O)(=O)N(C)C(C(=O)NCc3ccccn3)=C2)cc1OC | i | i | i | i | i
SMILES | TRPC4 act | TRPC4 inh | TRPC6 inhibitor | TRPC6 activator | TRPC4 potent
OC1(C(F)(F)F)CC(c2ccc3ccccc3c2)=NO1 (stereo not given) | i | i | i | i | i
CN1CCN(c2ccc(NC(=O)COc3ccc4ccccc4c3)cc2)CC1 | i | i | i | i | i
O=C(c1sc2ccccc2c1Cl)N(Cc1ccco1)C1CCS(=O)(=O)C1 (stereo not given) | 59* | i | i | i | i
Cc1ccccc1N(C(=O)c1snc(C(N)=O)c1N)C(C(=O)NC1CCCC1)c1ccco1 (stereo not given) | i | -8* | i | i | i
CN1C(=O)CSC1=NC12CC3CC(CC(C3)C1)C2 | i | -6* | i | i | i
Clc1cccc(COn2c(-c3ccc(Cl)cc3Cl)nc3ncccc32)c1 | i | -6* | i | i | i
Cc1ccc(CN2CCC(n3nccc3NC(=O)CCOc3ccccc3)CC2)cc1C | i | -6* | i | i | i
COc1cc(/C=C2\C(=O)ON=C2c2ccccc2)cc(Cl)c1O | i | -8* | i | i | i
